Experimental findings from ChEMBL document CHEMBL1157991, “Novel anti-HIV lancilactone C and related triterpenes from Kadsura lancilimba” (J Nat Prod, 1999) are described below.

Data set [1] relates to Human immunodeficiency virus 1. In words: Antiviral activity against HIV1 3B infected in human H9 T cells after 4 days by ELISA. The format is functional, organism-based. To be noted: for EC50: Human immunodeficiency virus 1, 3B, H9, 96 h. The method in brief: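 H9 T cells kept in RPMI 1640 with 10% fetal calf serum at 37 °C, 5% CO2, used in log phase. Infected with HIV-1 IIIB (MOI 0.1-0.01 IU/cell) for 1 h, washed, and seeded at 4 × 10^5 cells/mL with compound diluted in medium. After 4 days at 37 °C, p24 in medium was read by sandwich ELISA (cutoff 12.5 pg/mL) against a p24 standard curve. EC50 was derived.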

Another data set concerns H9. In words: Cytotoxicity against human H9 cells. The class given is cell-based. The essentials: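 Uninfected H9 T cells (log phase, RPMI 1640 + 10% FCS) were seeded at 4 × 10^5 cells/mL with compound diluted in medium and kept 4 days at 37 °C, 5% CO2. Cell density was counted by Coulter counter and IC50 was derived.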
A short description of data set [2]: Therapeutic index, ratio of IC50 for human H9 cells to EC50 for HIV1 3B. The class given is cell-based. As to conditions: H9 cells infected with HIV-1 3B, read-out: TI.

≈ marks a conversion by molar mass, not a printed value. Calls of active or inactive are those of the source.

As to `CC1=CC[C@@H]([C@@H](C)[C@H]2CC[C@@]3(C)C4=C(C=C5C=CC(=O)OC(C)(C)[C@@H]5C=C4)CC[C@]23C)OC1=O` [LANCILACTONE B], the result in data set [1] was inactive. Besides, half-maximal inhibition in the data set on H9 (IC50) required 7.1 µg/mL (≈ 15.3 µM).

In the case of `Cc1cn([C@H]2C[C@H](N=[N+]=[N-])[C@@H](CO)O2)c(=O)[nH]c1=O` [ZIDOVUDINE], the EC50 (in general, the concentration that produces a half-maximal response) in data set [1] is 0.045 µg/mL (≈ 0.168 µM).

Turning to `CC1=CC[C@@H]([C@@H](C)[C@H]2CC[C@@]3(C)C4=C(C=C5C=CC(=O)OC(C)(C)[C@@H]5[C@H](O)C4)CC[C@]23C)OC1=O` [LANCILACTONE A], the result in data set [1] was inactive. Further, the 50% inhibitory concentration (IC50) (commonly the concentration that gives 50% inhibition) with H9 came out at 14.3 µg/mL (≈ 29.8 µM).

Consider `CC1=CC[C@@H]([C@@H](C)[C@H]2CC[C@@]3(C)[C@@H]4C[C@@H](O)[C@H]5C(C)(C)OC(=O)C=C[C@@]56C[C@@]46CC[C@]23C)OC1=O` [KADSULACTONE A], for which, in data set [1], the result was inactive. In the data set with H9, this compound gave a 50% inhibitory concentration (IC50) of 8.6 µg/mL (≈ 17.8 µM).

In turn, `CC1=CC[C@@H]([C@@H](C)[C@H]2CC[C@@]3(C)C4=C(C=C(CCC(=O)O)C(=C(C)C)C=C4)CC[C@]23C)OC1=O` [LANCILACTONE C] came in with a concentration for a half-maximal effect (EC50) in data set [1] of 1.4 µg/mL (≈ 3.01 µM). In addition, in data set [2], the selectivity ratio was > 71.4. Besides, the concentration for half-maximal inhibition (IC50) in the data set with H9 was > 100 µg/mL.
